High-throughput results: PubChem BioAssay, several laboratories
NTR1 ag – activates human neurotensin receptor 1; AID 493036; activation, % at 20 µM; P30989; NTR1-U2OS beta-arrestin-GFP spot imaging, agonist mode; 330,000 compounds, 0.17% hits;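 active = activation at or above 40% of the spot to cytoplasm intensity ratio, with at least 20 cells analyzed; inconclusive = wells under 20 cells, flagged as cytotoxic or low count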;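 note: 0% = DMSO without peptide and 100% = 100 nM NTR1 peptide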
Target sequence (P30989 whole entry, looked up): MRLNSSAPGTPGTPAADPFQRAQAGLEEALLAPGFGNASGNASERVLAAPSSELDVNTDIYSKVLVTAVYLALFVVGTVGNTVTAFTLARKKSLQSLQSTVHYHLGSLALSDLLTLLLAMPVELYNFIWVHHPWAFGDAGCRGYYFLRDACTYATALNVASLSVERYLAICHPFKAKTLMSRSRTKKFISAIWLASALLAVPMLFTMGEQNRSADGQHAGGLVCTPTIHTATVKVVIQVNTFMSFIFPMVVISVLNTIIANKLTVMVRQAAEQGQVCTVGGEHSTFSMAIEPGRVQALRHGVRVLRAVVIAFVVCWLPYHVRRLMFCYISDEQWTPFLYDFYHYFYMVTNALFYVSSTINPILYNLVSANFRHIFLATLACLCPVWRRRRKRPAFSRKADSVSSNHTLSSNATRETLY
SR-BI DiI inh – inhibitors of mouse SR-BI mediated HDL lipid uptake; ldlA[mSR-BI] CHO cells, DiI-HDL uptake fluorescence, 3 h; Q61009; 320,000 compounds, 0.96% hits; inhibition, % at 12.5 µM; AID 488896;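 active = mean replicate inhibition of at least 70% and a set share of replicates each scoring 70 or more; inconclusive = meets just one of the two criteria; inactive = fails both criteria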;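 note: 0% = median of neutral control wells and 100% = median of positive control wells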
SR-BI DiI-HDL act – activators of SR-BI mediated HDL lipid uptake; CHO ldlA[mSR-BI] cells, DiI-HDL uptake fluorescence, 3 h; 100 = double the neutral-control signal; activation, % at 12.5 µM; 320,000 compounds, 0.096% hits; AID 504775;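 active = mean replicate activation of at least 60% and every replicate at or above 60%; inconclusive = mean or all-replicate condition met, but not both; inactive = mean below 60% and not all replicates reaching 60%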;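 note: 0% = median plate neutral-control signal and 100% = twice that signal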
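System: LDL receptor-deficient CHO ldlA cells overexpressing murine SR-BI | Timing: 3 h uptake period with compound, 37 °C | Medium: HEPES-buffered (25 mM, pH 7.4) F12 plus 0.5% BSA | Dosing: Single-point compound dose | Signal: Bottom-read fluorescence, 550/595 nm | Read-out: Retained DiI signal reflecting DiI-HDL uptake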
V-ATPase pHluor – regulators of yeast V-ATPase proton transport. S. cerevisiae, pHLuorin cytosolic pH fluorescence. response, % at 10 µM. 350,000 compounds, 0.37% hits; in the data active = response mostly above about 7.3%, no sharp cut-off; inactive = mostly below about 5.4%; note: actives read high
Vif inh – HIV Vif inhibition. inhibition, % at 7.49 µM. AID 602346. 340,000 compounds, 0.35% hits. HEK293T cells, Vif self-association by quenched fluorescence, imaging, 24 h; in the data active = inhibition above about 50%, passing the limit was not always enough; inconclusive = no clear call, values can overlap the other calls; inactive = below about 31%
CaV13 ICDI inh – Primary screen for inhibitors of IQ motif and Ca2+-dependent inactivation inhibitor domain binding in CACNA1D, Förster resonance energy transfer in living cells, …. inhibition, % at 12.3 µM. 340,000 compounds, 0.098% hits. HEK cells, CFP/YFP FRET ICDI-IQ, plate reader, 10 min; percent FRET-ratio fall versus neutral wells;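 active = mean replicate inhibition of at least 30% and at least 1% of replicates passing that level; inconclusive = only one of the two criteria is met; inactive = neither criterion is met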;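 note: 0% = median of the neutral control wells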
DiI quench – counter-screen for SR-BI lipid transfer inhibitors: DiI fluorescence quenchers; shares compounds with SR-BI DiI inh; AID 540326; AC50, µM (titrated, usually from 35 µM), for inactives: top-dose activity change, negative = quenching; 470 compounds, 20% hits; cell-free DiI-HDL fluorescence quenching, 30 min;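 active = quenching, a falling signal, with AC50 below a set limit tied to the top valid dose, actives reach about 32 µM in these data; inconclusive = no clear call, values can overlap the other calls; inactive = rising signal, and the rest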
Active calls of the source: *; ? = inconclusive; nt = no result given. Rows were chosen to be rich in hits. Some 1.7% of all compounds tested hit in one or more screens of this group.

SMILES	NTR1 ag	SR-BI DiI inh	SR-BI DiI-HDL act	V-ATPase pHluor	Vif inh	CaV13 ICDI inh	DiI quench
COc1ccc(NC(=O)Nc2nnc(-c3ccccc3SCc3ccccc3)s2)cc1	1	101*	-101	1	-10	-5	3.2µM*
COc1cc(-c2nnn(Cc3ccccc3C)n2)cc(OC)c1OC	1	101*	-101	-2	-4	-14	2%
Cc1ccc(/C=C/C(=O)Nc2sc3c(c2C#N)CCCC3)o1	-1	75*	-75	1	-1	-18	-5%
COc1ccc(NC(=O)C(c2ccncc2)n2c(=O)c(-c3ccco3)nc3ccccc32)cc1 (stereo not given)	nt	nt	nt	nt	nt	-4	nt
CCOc1cc(NC(=O)C2CC2)c(OCC)cc1NC(=O)CCn1nnc2ccccc21	4	3	-3	1	7	-3	nt
Cc1ccc(CCNC(=O)C2CCN(C(=O)c3sccc3-n3cccc3)CC2)cc1	-1	50	-50	1	-1	-6	-2%
COc1cc(/C=C\C(=O)NCc2ccc3c(c2)cc(C)n3C)cc(OC)c1OC	1	78*	-78	1	6	-4	-4%
CN(c1ccc(C(=O)N2CCOCC2)cc1)S(=O)(=O)c1ccc(Cl)cc1	1	17	-17	5	-26	-6	nt
CC1(C)CC(=O)C2=C(C1)OC(=O)CC2c1cccs1 (stereo not given)	1	nt	nt	-3	4	-4	nt
Cc1ccsc1CNC(=O)C1(C)CCN1C(=O)C(C)C (stereo not given)	nt	nt	nt	nt	7	-5	nt
O=C(COn1nnc2ccc(Cl)cc21)NC1CCS(=O)(=O)C1 (stereo not given)	1	-5	5	-2	-4	-5	nt
COc1cc(/C=N/NC(=O)Cc2csc(C)n2)ccc1OCC(C)C	-1	82*	-82	1	-4	-5	-2%
CCOc1cc(NC(=O)c2ccccn2)c(OCC)cc1NC(=O)c1ccccc1	0	57	-57	-11	-2	-5	nt
CCN(CC)CCN(C(=O)Cn1nnc(-c2ccc(C)o2)n1)C(C(=O)NC1CCCC1)c1ccc(F)cc1 (stereo not given)	-1	18	-18	4	-3	-3	nt
Cc1sc2nc(COC(=O)CNC(=O)c3ccc(C(C)(C)C)cc3)[nH]c(=O)c2c1C	-2	-42	42	0	5	-6	nt
CC(C)c1ccc(OCC(=O)NCc2ccccc2)cc1	0	-11	11	-2	-8	-19	nt
O=c1ncn(-c2cccc([N+](=O)[O-])c2)c2ccccc12	0	-10	10	-1	-1	-2	nt
CN1CCc2ccc(NC(=O)c3ccc(C(F)(F)F)cc3)cc2C1	3	82*	-82	-2	-5	-5	2%
CCOC(=O)C1CCCN(C(=O)c2cc(COc3ccc(C)nc3)on2)C1 (stereo not given)	2	-15	15	-3	-2	-3	-1%
COc1ccc(C=NNc2nc3ccccc3s2)cc1	nt	14	-14	-3	-1	-6	nt
CCC(C)(C)NC(=O)C(c1ccc(C)cc1)N(Cc1cccs1)C(=O)c1ccc2c(c1)OCCO2 (stereo not given)	4	77*	-77	0	-3	nt	6%
CC(C)(C)OC(=O)N1CSC[C@H]1C(=O)NC[C@H](CC(=O)O)c1ccc(Cl)cc1	2	78*	-78	0	4	-18	-4%
O=C(c1ccccc1)N1CCC2CCN(CCc3ccccc3)CC21 (stereo not given)	nt	nt	nt	nt	nt	-12	nt
CCOC(=O)C1(C)CCN1C(=O)c1cc2ccccc2s1 (stereo not given)	nt	nt	nt	nt	9	-5	nt
COCCNC(=O)C(=O)NCC(c1ccc2c(c1)OCO2)N1CCN(c2ccc(F)cc2)CC1 (stereo not given)	-1	-2	2	3	4	-10	nt
SMILES	NTR1 ag	SR-BI DiI inh	SR-BI DiI-HDL act	V-ATPase pHluor	Vif inh	CaV13 ICDI inh	DiI quench
CC(=O)OCC(=O)C12OC(C)(C)OC1CC1C3CC=C4CC(O)CCC4(C)C3CCC12C (stereo not given)	nt	26	-26	-3	-13	-7	nt
Cc1cccc(C)c1NC(=O)c1ccc(OCc2c(C)noc2C)cc1	-1	53	-53	-1	6	-5	nt
O=C(NNc1ccnc2cc(Cl)ccc12)C1CCCCC1	0	-1	1	0	2	6	nt
CC(=O)c1c(C)[nH]c(C(=O)Nc2ccc(C)c(S(=O)(=O)Nc3ccc(C)cc3C)c2)c1C	14	83*	-83	0	15	11	11%
COc1cc([N+](=O)[O-])ccc1NC(=O)NCC1CCN(Cc2ccc(Cl)cc2)CC1	3	83*	-83	-1	-7	-4	-5%
CC(=O)Nc1cc(=O)c2cccnc2[nH]1	nt	-14	14	3	20	-4	nt
O=C(O)CC(C(=O)Nc1cccc(C(F)(F)F)c1)C1CCCO1 (stereo not given)	-1	-17	17	-3	15	-6	-3%
O=C1C(Nc2ccccc2)=C(N2CCCCC2)C(=O)c2ccccc21	-3	-14	14	1	25	-7	nt
O=C(NCCc1ccccc1)C1CCN(C(=O)c2sccc2-n2cccc2)CC1	-1	81*	-81	-2	-2	-3	-6%
CCSc1ccccc1C(=O)NC1CCCCC1	1	18	-18	-1	14	2	nt
COc1ccc(-c2cc(C(=O)Nc3cccc(S(=O)(=O)NCc4ccco4)c3)c3ccccc3n2)cc1OC	6	nt	nt	2	-7	-3	nt
Cc1cc(C)c(C)c(C(=O)CSc2nnc(-c3ccc4[nH]c(C)c(C)c4c3)o2)c1C	11	84*	-84	2	1	nt	nt
COc1cc2ccccc2cc1C(=O)NNC(=O)c1ccccc1O	1	129*	-129	2	-7	-6	nt
CCCC(=O)Nc1ccc(Cl)c(NC(=O)c2cccc(OC)c2)c1	0	78*	-78	1	6	-6	2%
O=C(CSc1nnc(-c2cccs2)n1-c1ccccc1)NCc1ccc2c(c1)OCO2	3	11	-11	-1	nt	-5	nt
